Measurements taken from publication PMC3983950 (Journal of medicinal chemistry, 2012).
Read-outs that look alike come from different tables or passages of the source.

Columns and labels:
[1] = target: T1, ABCG2 (Homo sapiens, UniProt Q9UNQ0); type: cell-based; settings: for class: ranked by apparent affinity and maximal extent of inhibition; for ABCG2 inhibition (in words): at 2 and 10 µM
T1 sequence (Q9UNQ0 1-655): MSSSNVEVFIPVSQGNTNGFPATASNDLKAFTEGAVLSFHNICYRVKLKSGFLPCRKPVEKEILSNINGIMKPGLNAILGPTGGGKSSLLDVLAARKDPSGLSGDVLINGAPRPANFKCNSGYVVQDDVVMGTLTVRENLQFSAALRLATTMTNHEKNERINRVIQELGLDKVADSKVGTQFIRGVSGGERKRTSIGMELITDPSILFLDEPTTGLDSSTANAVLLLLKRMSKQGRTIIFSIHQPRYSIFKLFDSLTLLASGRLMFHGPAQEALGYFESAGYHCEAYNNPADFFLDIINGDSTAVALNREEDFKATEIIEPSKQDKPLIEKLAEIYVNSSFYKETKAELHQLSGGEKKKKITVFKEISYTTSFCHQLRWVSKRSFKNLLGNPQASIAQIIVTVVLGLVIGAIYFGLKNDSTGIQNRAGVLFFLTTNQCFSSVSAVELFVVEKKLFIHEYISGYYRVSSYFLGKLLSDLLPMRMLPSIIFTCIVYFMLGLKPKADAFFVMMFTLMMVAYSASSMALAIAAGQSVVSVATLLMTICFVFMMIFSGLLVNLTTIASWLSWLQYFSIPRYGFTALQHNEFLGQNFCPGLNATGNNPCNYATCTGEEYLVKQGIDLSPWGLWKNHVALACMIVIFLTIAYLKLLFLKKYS

[2] = test system: HEK293-ABCG2 and HEK293-pcDNA3.1 cells; assay: Cytotoxicity, MTT colorimetric assay, 72 h; type: cell-based, human; settings: for IG50 (cytotoxicity, µM): concentration producing 50% inhibition of cell growth, MTT, 72 h
In short: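 HEK293-ABCG2 and empty-vector HEK293-pcDNA3.1 cells (DMEM high glucose, 10% FBS, 0.75 mg/mL G418) seeded at 1 × 10^4 cells/well, attached 24 h at 37 °C, 5% CO2. Exposed 72 h to various concentrations of test compound (DMSO stock diluted in medium). MTT (5 mg/mL solution) added for 4 h, formazan dissolved in DMSO, A570 read. Triplicates; viability relative to 0.1% DMSO control (100%).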

## CCOc1cccc(OCC)c1C(=O)/C=C/c1c(OC)cc(OC)cc1OC [Compound 9]
[1]; Table 1
  class: 3

## COc1ccc(C(=O)/C=C/c2ccc(OC)cc2OC)c(O)c1 [Compound 26]
[1]; Table 1
  class: 2 (Class 2 comprised high-affinity inhibitors producing an incomplete maximal inhibition (limited to 50–75%))

## COc1cc(/C=C/C(=O)c2c(O)cc(OC)cc2OC)cc(OC)c1 [Compound 28]
[2]
  IG50 (cytotoxicity, µM): 6.0 ± 0.4 µM
[1]; Table 1
  class: 1 (Class 1 included high-affinity inhibitors (IC50 < 1 µM) producing a complete inhibition at both 2 and 10 µM)

## CCOc1cc(OCC)c(/C=C/C(=O)c2c(OCC)cc(OCC)cc2OCC)c(OCC)c1 [Compound 16]
[1]; Table 1
  class: 2 (Class 2 comprised high-affinity inhibitors producing an incomplete maximal inhibition (limited to 50–75%))

## COc1ccc(/C=C/C(=O)c2c(OC)cccc2OC)c(OC)c1OC [Compound 6]
[1]; Table 1
  class: 3
[1]
  ABCG2 inhibition (in words): no inhibition at all

## COc1cc(OC)c(/C=C/C(=O)c2c(OC)cc(OC)cc2OC)c(OC)c1 [Compound 13]
[1]; Table 1
  class: 3

## COc1cccc(OC)c1C(=O)/C=C/c1ccccc1 [Compound 1]
[1]; Table 1
  class: 3

## COc1cc(OC)c(C(=O)/C=C/c2cn(C)c3ccccc23)c(OC)c1 [Compound 42]
[1]; Table 2
  class: 3
[1]
  ABCG2 inhibition (in words): especially low, if any, inhibition

## COc1cc(O)c(C(=O)/C=C/c2ccc(OC)c(OC)c2OC)c(OC)c1 [Compound 34]
[1]; Table 1
  class: 3

## COc1cc(/C=C/C(=O)c2ccc(OC)cc2O)cc(OC)c1 [Compound 18]
[1]; Table 1
  class: 2 (Class 2 comprised high-affinity inhibitors producing an incomplete maximal inhibition (limited to 50–75%))

## COc1cc(OC)c(C(=O)/C=C/c2c(OC)cccc2OC)c(OC)c1 [Compound 15]
[1]; Table 1
  class: 3
[1]
  ABCG2 inhibition (in words): especially low, if any, inhibition

## COc1cc(OC)c(/C=C/C(=O)c2c(O)cc(OC)cc2OC)c(OC)c1 [Compound 32]
[1]; Table 1
  class: 3

## COc1cc(OC)c(/C=C/C(=O)c2cn(C)c3ccccc23)c(OC)c1 [Compound 37]
[2]
  IG50 (cytotoxicity, µM): 4.0 ± 0.2 µM
[1]; Table 2
  class: 1 (Class 1 included high-affinity inhibitors (IC50 < 1 µM) producing a complete inhibition at both 2 and 10 µM)

## CCOc1cccc(OCC)c1C(=O)/C=C/c1c(OC)cccc1OC [Compound 10]
[1]; Table 1
  class: 3
[1]
  ABCG2 inhibition (in words): especially low, if any, inhibition

## COc1ccc(C(=O)/C=C/c2c(OC)cccc2OC)c(O)c1 [Compound 25]
[1]; Table 1
  class: 2 (Class 2 comprised high-affinity inhibitors producing an incomplete maximal inhibition (limited to 50–75%))

## COc1cccc(OC)c1/C=C/C(=O)c1cn(C)c2ccccc12 [Compound 38]
[1]; Table 2
  class: 1 (Class 1 included high-affinity inhibitors (IC50 < 1 µM) producing a complete inhibition at both 2 and 10 µM)

## COc1cc(OC)c(/C=C/C(=O)c2c(OC)cccc2OC)c(OC)c1 [Compound 5]
[1]; Table 1
  class: 3

## COc1cccc(OC)c1/C=C/C(=O)c1ccccc1 [Compound 17]
[1]; Table 1
  class: 3
[1]
  ABCG2 inhibition (in words): especially low, if any, inhibition

## COc1ccc(/C=C/C(=O)c2cn(C)c3ccccc23)c(OC)c1 [Compound 35]
[1]; Table 2
  class: 3

## COc1cc(/C=C/C(=O)c2c(OC)cccc2OC)cc(OC)c1OC [Compound 8]
[1]; Table 1
  class: 3
[1]
  ABCG2 inhibition (in words): low inhibition

## COc1ccc(/C=C/C(=O)c2ccc(OC)cc2OC)c(OC)c1 [Compound 12]
[1]; Table 1
  class: 2 (Class 2 comprised high-affinity inhibitors producing an incomplete maximal inhibition (limited to 50–75%))

## COc1cc(O)c(C(=O)/C=C/c2ccccc2)c(OC)c1 [Compound 29]
[1]; Table 1
  class: 2 (Class 2 comprised high-affinity inhibitors producing an incomplete maximal inhibition (limited to 50–75%))

## COc1ccc(/C=C/C(=O)c2c(OC)cc(OC)cc2OC)c(OC)c1 [Compound 14]
[1]; Table 1
  class: 3

## COc1ccc(C(=O)/C=C/c2ccc(OC)c(OC)c2)c(O)c1 [Compound 20]
[1]; Table 1
  class: 2 (Class 2 comprised high-affinity inhibitors producing an incomplete maximal inhibition (limited to 50–75%))

## COc1cccc(OC)c1/C=C/C(=O)c1c(OC)cccc1OC [Compound 4]
[1]; Table 1
  class: 3

## COc1cccc(/C=C/C(=O)c2c(OC)cccc2OC)c1 [Compound 3]
[1]; Table 1
  class: 3

## COc1cc(OC)c(/C=C/C(=O)c2cn(C)c3ccc(OC)cc23)c(OC)c1 [Compound 39]
[2]
  fold lower IG50 than compounds 27 and 38: 50 fold
  IG50 (cytotoxicity, µM): 1.0 ± 0.1 µM
[1]; Table 2
  class: 1 (Class 1 included high-affinity inhibitors (IC50 < 1 µM) producing a complete inhibition at both 2 and 10 µM)

## COc1ccc(C(=O)/C=C/c2cn(C)c3ccccc23)c(OC)c1 [Compound 40]
[1]; Table 2
  class: 3

## COc1cc(O)c(C(=O)/C=C/c2ccccc2OC)c(OC)c1 [Compound 30]
[1]; Table 1
  class: 3

## COc1cccc(/C=C/C(=O)c2c(O)cc(OC)cc2OC)c1 [Compound 31]
[2]
  IG50 (cytotoxicity, µM): 10.0 ± 2.1 µM
[1]; Table 1
  class: 1 (Class 1 included high-affinity inhibitors (IC50 < 1 µM) producing a complete inhibition at both 2 and 10 µM)

## COc1cccc(OC)c1C(=O)/C=C/c1cn(C)c2ccccc12 [Compound 43]
[1]; Table 2
  class: 3
[1]
  ABCG2 inhibition (in words): especially low, if any, inhibition

## COc1cc(O)c(C(=O)/C=C/c2c(OC)cccc2OC)c(OC)c1 [Compound 27]
[1]; Table 1
  class: 1 (Class 1 included high-affinity inhibitors (IC50 < 1 µM) producing a complete inhibition at both 2 and 10 µM)

## COc1ccccc1/C=C/C(=O)c1c(OC)cccc1OC [Compound 2]
[1]; Table 1
  class: 3

## COc1cc(/C=C/C(=O)c2cn(C)c3ccccc23)cc(OC)c1OC [Compound 36]
[1]; Table 2
  class: 3

## CCOc1cccc(OCC)c1C(=O)/C=C/c1ccc(OC)cc1OC [Compound 11]
[1]; Table 1
  class: 3

## COc1cc(O)c(C(=O)/C=C/c2cc(OC)c(OC)c(OC)c2)c(OC)c1 [Compound 33]
[1]; Table 1
  class: 2 (Class 2 comprised high-affinity inhibitors producing an incomplete maximal inhibition (limited to 50–75%))

## COc1ccc(C(=O)/C=C/c2cc(OC)ccc2OC)c(O)c1 [Compound 23]
[1]; Table 1
  class: 2 (Class 2 comprised high-affinity inhibitors producing an incomplete maximal inhibition (limited to 50–75%))

## COc1cc(OC)c(OC)cc1/C=C/C(=O)c1c(OC)cccc1OC [Compound 7]
[1]; Table 1
  class: 3

## Cn1cc(/C=C/C(=O)c2cn(C)c3ccccc23)c2ccccc21 [Compound 44, 1,3-diindolylpropenone]
[1]; Table 2
  class: 3
